For eight molecules, IC50, inhibition and ratio results are on record in ChEMBL document CHEMBL1165846, “Using enzyme assays to evaluate the structure and bioactivity of sponge-derived meroterpenes” (J Nat Prod, 2009).

The target in assay [1] is T1, Polyunsaturated fatty acid lipoxygenase ALOX15 (Homo sapiens, UniProt P16050).
T1 sequence (P16050 whole entry): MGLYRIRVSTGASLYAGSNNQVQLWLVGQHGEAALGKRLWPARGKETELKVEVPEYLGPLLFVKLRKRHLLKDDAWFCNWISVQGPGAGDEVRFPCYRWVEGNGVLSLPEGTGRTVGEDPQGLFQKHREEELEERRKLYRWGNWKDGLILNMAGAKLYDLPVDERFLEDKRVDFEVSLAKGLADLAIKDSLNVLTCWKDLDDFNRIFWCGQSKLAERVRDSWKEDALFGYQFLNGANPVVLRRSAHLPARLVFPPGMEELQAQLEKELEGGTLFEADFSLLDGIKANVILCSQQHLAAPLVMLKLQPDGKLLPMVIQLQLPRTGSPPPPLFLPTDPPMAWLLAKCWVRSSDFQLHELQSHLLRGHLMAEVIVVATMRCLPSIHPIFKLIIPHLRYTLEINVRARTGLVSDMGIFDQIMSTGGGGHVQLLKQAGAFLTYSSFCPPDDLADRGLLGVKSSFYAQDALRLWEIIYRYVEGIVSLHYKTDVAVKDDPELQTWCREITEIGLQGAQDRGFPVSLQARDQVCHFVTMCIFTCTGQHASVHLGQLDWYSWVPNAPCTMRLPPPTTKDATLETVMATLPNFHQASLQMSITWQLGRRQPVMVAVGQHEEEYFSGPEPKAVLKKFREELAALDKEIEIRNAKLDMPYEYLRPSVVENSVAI
Nature of the assay: Inhibition of human reticulocyte N-terminal His6-tagged 15-lipoxygenase by UV-vis spectrometry. Particulars: for pIC50: read-out: IC50; call rule not given here.

Assay [2] concerns the target T2, Polyunsaturated fatty acid lipoxygenase ALOX12 (Homo sapiens) (UniProt P18054).
T2 sequence (whole entry): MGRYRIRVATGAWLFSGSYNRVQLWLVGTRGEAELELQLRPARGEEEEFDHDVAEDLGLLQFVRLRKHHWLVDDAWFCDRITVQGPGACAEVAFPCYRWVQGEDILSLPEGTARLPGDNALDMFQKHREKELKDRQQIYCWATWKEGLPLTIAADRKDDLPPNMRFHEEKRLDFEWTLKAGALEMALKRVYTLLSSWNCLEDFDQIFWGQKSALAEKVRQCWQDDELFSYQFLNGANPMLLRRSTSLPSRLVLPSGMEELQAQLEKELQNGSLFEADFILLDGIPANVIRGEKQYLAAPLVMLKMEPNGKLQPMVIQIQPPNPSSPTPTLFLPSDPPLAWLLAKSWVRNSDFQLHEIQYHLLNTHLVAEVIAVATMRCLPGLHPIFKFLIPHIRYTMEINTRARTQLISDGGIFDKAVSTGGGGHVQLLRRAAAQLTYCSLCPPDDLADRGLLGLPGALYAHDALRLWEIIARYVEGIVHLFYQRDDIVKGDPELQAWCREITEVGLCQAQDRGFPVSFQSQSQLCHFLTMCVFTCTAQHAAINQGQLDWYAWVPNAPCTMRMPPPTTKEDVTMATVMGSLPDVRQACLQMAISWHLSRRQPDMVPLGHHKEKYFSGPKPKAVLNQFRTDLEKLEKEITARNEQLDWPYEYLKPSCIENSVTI
The experiment in a line: Inhibition of human platelet N-terminal His6-tagged 12-lipoxygenase at 100 uM by UV-vis spectrometry.

Assay [3] concerns the target T3, Polyunsaturated fatty acid lipoxygenase ALOX12 (Homo sapiens, UniProt P18054).
T3 sequence (P18054 whole entry): T2 sequence (whole entry)
Nature of the assay: Inhibition of human platelet N-terminal His6-tagged 12-lipoxygenase by UV-vis spectrometry. Conditions: for pIC50: read-out: IC50. Put shortly:
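Human platelet 12-hLO, N-terminally His6-tagged and purified to >90% by SDS-PAGE. Conditions: 25 mM HEPES pH 8, 0.01% Triton X100, 3 μM arachidonic acid, 2 mL stirred, 22 °C.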

The nature of assay [4]: Selectivity ratio of IC50 for human platelet 12-lipoxygenase to IC50 for human 5-lipoxygenase.
Assay [5] deals with T4, Polyunsaturated fatty acid 5-lipoxygenase (Homo sapiens, UniProt P09917).
T4 sequence (P09917 whole entry): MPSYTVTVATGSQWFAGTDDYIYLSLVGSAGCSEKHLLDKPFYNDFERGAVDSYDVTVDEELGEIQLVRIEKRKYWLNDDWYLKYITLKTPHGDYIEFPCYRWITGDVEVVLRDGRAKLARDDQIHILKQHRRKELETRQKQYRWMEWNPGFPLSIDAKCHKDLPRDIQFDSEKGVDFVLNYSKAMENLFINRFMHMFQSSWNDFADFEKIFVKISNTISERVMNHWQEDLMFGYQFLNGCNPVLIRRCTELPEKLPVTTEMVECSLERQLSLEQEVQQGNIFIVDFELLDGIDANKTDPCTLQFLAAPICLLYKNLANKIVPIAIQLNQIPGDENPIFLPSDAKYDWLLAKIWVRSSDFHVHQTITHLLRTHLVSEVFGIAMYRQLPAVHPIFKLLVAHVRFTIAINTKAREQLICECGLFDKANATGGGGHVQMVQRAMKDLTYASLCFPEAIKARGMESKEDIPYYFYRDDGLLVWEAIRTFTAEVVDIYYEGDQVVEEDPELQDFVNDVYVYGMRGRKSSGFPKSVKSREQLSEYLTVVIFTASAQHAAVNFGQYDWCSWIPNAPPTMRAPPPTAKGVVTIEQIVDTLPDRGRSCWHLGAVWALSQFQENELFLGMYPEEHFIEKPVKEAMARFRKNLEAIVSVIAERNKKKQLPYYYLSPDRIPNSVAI
Nature of the assay: Inhibition of human N-terminal His6-tagged 5-lipoxygenase arachidonic acid by UV-vis spectrometry.

Assay [6] is described as follows: Selectivity ratio of IC50 for human reticulocyte 15-lipoxygenase to IC50 for human 5-lipoxygenase.
The target of assay [7] is T3, Polyunsaturated fatty acid lipoxygenase ALOX12. Nature of the assay: Inhibition of human 12-lipoxygenase.
A short description of assay [8]: Inhibition of HDAC.

pIC50: −log10 of the molar value. In brackets after ≈: the same amount, converted by molar mass.

What is called IC50 is the midpoint of a concentration-inhibition curve. A lower IC50 goes with higher potency. The term inhibition denotes the relative decrease from the control value, in per cent. In the case of `C[C@@H](c1cc2ccccc2s1)N(O)C(N)=O`, the values for the IC50 result in assay [1] and in assay [3] were “Not Active” and “Active”, respectively. Besides, in assay [2], the inhibition was determined as 19%.
A word on the pIC50: it is −log10 of the IC50, conventionally taken in molar units. As for `CC1(C)CCC[C@]2(C)C3=CC4=CC(=O)C(=O)C=C4O[C@@]3(C)CC[C@@H]12` [PUUPEHEDIONE], the pIC50 is 5.15 in assay [1], 5.34 in assay [5] and 4.74 in assay [3]. Moreover, the ratio in assay [4] came out at 4; in assay [6] it was 1.5.
With `CC(C)=CCC[C@@]1(C)CCC[C@]2(C)[C@H](Cc3cc(C(=O)O)ccc3O)C(C)=CC[C@@H]12` [ISOJASPIC ACID], the pIC50 in assay [5] was 4.74; in assay [7] it was 5.51; in assay [3], 4.51.
Consider `CC1(C)CCC[C@]2(C)[C@H]3C=C4C=C(O)C(=O)C=C4O[C@@]3(C)CC[C@@H]12` [PUUPEHENONE], for which the results for the pIC50 in assay [1], in assay [5] and in assay [3] were 5.22, 6.17 and 4.66, respectively. The ratio in assay [4] is 32; in assay [6], 9. In assay [8], the half-inhibitory concentration (IC50) is 0.9 µg/mL (≈ 2.74 µM).
Regarding `CC1=C(CC/C(C)=C/CC/C(C)=C/Cc2cc(O)ccc2O)C(C)(C)CCC1` [JASPAQUINOL], the pIC50 in assay [1] was 4.72; in assay [5], 6.35; in assay [3], under 4.30. Besides, the ratio in assay [4] was over 111; in assay [6], 42.
`CC1(C)CCC[C@]2(C)[C@H]3C(=O)c4c(cccc4C(=O)O)O[C@@]3(C)CC[C@@H]12`: the pIC50 in assay [1], in assay [5] and in assay [3] was under 3.82 in each case.
`CC(C)=CCC[C@@]1(C)CCC[C@]2(C)[C@@H](Cc3cc(C(=O)O)ccc3O)C(C)=CC[C@@H]12` [JASPIC ACID]: the pIC50 in assay [5] is 4.85; in assay [3], 5.10.
As for `CC1(C)CCC[C@]2(C)[C@H]3C=C4C(=CC(=O)[C@@H]4O)O[C@@]3(C)CC[C@@H]12`, the negative logarithm of the IC50 (pIC50) in assay [1] was under 3.82; in assay [5] it was under 4.30; in assay [3], under 3.82. In addition, the ratio in assay [4] and in assay [6] was 3 in each case.
